Measurements from different studies.
Protocols differ between the studies behind these lines.
Target: 5'-AMP-activated protein kinase catalytic subunit alpha-1 (PRKAA1, Homo sapiens, UniProt Q13131)
Technique: competition with immobilised ligand

| SMILES | assay | setting | remaining binding |
| --- | --- | --- | --- |
| O=C(NCCCN1CCOCC1)c1ccc(Nc2ncc(Cl)c(-c3ccc(Cl)s3)n2)cc1 | binding | 1 µM | 15% |
| O=C(Nc1cnc(Oc2ccc(F)cc2)nc1)N1CCc2ncccc2[C@@H]1c1ccc(F)cc1 | cell-free assay | 1 µM | 88% |
| O=C(c1ccc(Nc2nccc(-c3cc4ccccc4s3)n2)cc1)N1CCC(N2CCCC2)CC1 | binding | 1 µM | 36% |
| CNCc1ccccc1-c1csc([C@@H](C)Nc2nc(C)nc3cc(OC)c(OC)cc23)c1 | cell-free assay | 1 µM | 100% |
| N[C@@H]1CCN(c2nccc(-c3cnn4ncccc34)n2)C1 | binding | 1 µM | 95% |
| CN(C)C(=O)Cn1cc(-c2nc(C3(c4ccc(-c5cnc(N)nc5)cc4)CC3)no2)cn1 | cell-free assay | 1 µM | 98% |
| O=C(Nc1c[nH]nc1C(=O)NC1CCNCC1)c1cc(F)cc(F)c1 | binding | 1 µM | 100% |
| CN(CCCC(F)(F)F)c1nccc(-c2cnn3ncccc23)n1 | binding | 1 µM | 100% |
| NS(=O)(=O)c1cc(NC(=O)C2(c3ccccc3Cl)CC2)ccc1Oc1cccc(Cl)c1 | cell-free assay | 1 µM | 80% |
| COc1ncc2cc3ccccc3nc2c1C#N | cell-free assay | 5 µM | 100% |
| CC(C)CC(=O)N1CCc2nc(-c3ccc(Br)cc3)nc(N(C)Cc3ccccc3)c2C1 | cell-free assay | 0.1 µM | 100% |
| C[C@H]1CCN(c2nccc(-c3cnn4ncccc34)n2)C1 | binding | 1 µM | 93% |
| COc1cnc(Nc2cccc(S(N)(=O)=O)c2)nc1N1CCN(c2ccccc2)C(=O)C1 | binding | 1 µM | 100% |
| F[C@@H]1CCN(c2nccc(-c3cnn4ncccc34)n2)C1 | binding | 1 µM | 85% |
| FC(F)(F)Oc1cccc(-c2cnc3ccc(-c4ccncc4)nn23)c1 | cell-free assay | 5 µM | 96% |
| CN(C)c1nccc(-c2cnc3ncccn23)n1 | binding | 1 µM | 100% |
| O=S(=O)(NC1CCC(c2cc(F)ccc2F)(S(=O)(=O)c2ccc(Cl)cc2)CC1)C(F)(F)F (stereo not drawn) | cell-free assay | 1 µM | 100% |
| Cc1cnc(Nc2ccc(C(=O)N3CCC(N4CCCC4)CC3)cc2)nc1-c1cc2ccccc2s1 | binding | 1 µM | 7.9% |
| c1cncc(-c2cccc(Nc3nccc(NC4CCCCC4)n3)c2)c1 | binding | 10 µM | 15% |
| COc1ccnn2ncc(-c3ccnc(N(C)C)n3)c12 | binding | 1 µM | 97% |
| CCN1CCN(Cc2ccc(C(=O)Nc3ccc(C)c(Oc4ccc5c(c4)CC(=O)N5)c3)cc2C(F)(F)F)CC1 | binding | 1 µM | 100% |
